From paper PMC10100021 (Chemistry, an Asian Journal, 2022)
Like-named read-outs stand apart in the source and are kept apart here.

Experiments:
CYP199A4 [1] = biological target: T1, CYP199A4 (Rhodopseudomonas palustris, UniProt Q2IU02); assay: Spin state shift; assay type: binding, Rhodopseudomonas palustris HaA2; conditions: WT CYP199A4, 50 mM Tris pH 7.4
T1 sequence (Q2IU02 1-410): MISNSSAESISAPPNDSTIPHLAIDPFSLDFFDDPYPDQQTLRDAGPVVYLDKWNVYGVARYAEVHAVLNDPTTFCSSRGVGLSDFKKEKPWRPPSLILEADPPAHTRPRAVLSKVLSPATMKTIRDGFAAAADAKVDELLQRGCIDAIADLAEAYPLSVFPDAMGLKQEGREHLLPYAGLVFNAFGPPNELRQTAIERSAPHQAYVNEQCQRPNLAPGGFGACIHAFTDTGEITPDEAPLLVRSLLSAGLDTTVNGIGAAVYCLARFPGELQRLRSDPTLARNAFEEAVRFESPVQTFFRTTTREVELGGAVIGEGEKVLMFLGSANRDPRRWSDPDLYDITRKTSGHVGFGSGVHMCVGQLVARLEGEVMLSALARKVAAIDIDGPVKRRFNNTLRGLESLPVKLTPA
Summary of the method: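 UV-visible spectra of CYP199A4 recorded at 30±0.5 °C after substrate addition. Percentage shift from low-spin to high-spin heme estimated to approximately ±5% by a previously described method.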

CYP199A4 [2] = biological target: T1, CYP199A4; assay: Dissociation constant determination by substrate binding titration; set-up: species or system Rhodopseudomonas palustris HaA2; conditions: WT CYP199A4, 50 mM Tris pH 7.4
Summary of the method: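 CYP199A4 at 0.5–1.5 μM in 50 mM Tris, pH 7.4, held at 30 °C. Substrate titrated in from 1, 10 or 100 mM ethanol stocks. Soret band peak-to-trough absorbance difference recorded over 700–250 nm. Percentage high-spin shift estimated to about ±5%. Kd fitted from the ΔA titration data.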

CYP199A4 [3] = biological target: T1, CYP199A4; assay: In vitro NADH oxidation activity assay; assay type: biochemical, Rhodopseudomonas palustris HaA2; conditions: for PFR (product formation rate): HaPuR:HaPux:CYP199A4 1:10:1, 0.5 μM CYP, 50 mM Tris pH 7.4; for Coupling (percentage of NADH utilized for the formation of products): WT CYP199A4
Summary of the method: (§1)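 Turnover run at 30 °C in oxygenated 50 mM Tris, pH 7.4, with 5 μM HaPux, 0.5 μM HaPuR and 0.5 μM CYP199A4 (WT or F298V). Started with substrate at 1 mM final. Product formation rate and coupling from quantified products. H2O2 by HRP/phenol/4-aminoantipyrine assay. Mean ±S.D., n≥3.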

CYP199A4 [4] = biological target: T1, CYP199A4; assay: Product distribution of enzyme-catalyzed oxidation by HPLC / GC-MS; assay type: biochemical, Rhodopseudomonas palustris HaA2
Summary of the method: (§2)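 Products of in vitro turnovers quantified by HPLC against product-standard calibrations. Sample: 132 μL reaction mix plus 2 μL of 10 mM 9-hydroxyfluorene in ethanol as internal standard (diphenylmethane for the isopropyl substrate), then 66 μL acetonitrile. Standards made by whole-cell E. coli oxidation or borohydride reduction, or estimated from the closest analogue. Derivatized samples identified by GC-MS on a DB-5 column.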

CYP199A4 [5] = biological target: T1, CYP199A4; conditions: WT CYP199A4, cited from earlier work; for shift to the high‐spin form of ferric CYP199A4: ref 9c, 14, 17; for HS (%), change in the heme spin state from low‐spin to high‐spin upon addition of substrate: reported previously
CYP199A4 [6] = biological target: T1, CYP199A4; conditions: WT CYP199A4; reported previously; cited from earlier work
F298V mutant of CYP199A4 [7] = assay: In vitro NADH oxidation activity assay with F298V mutant; assay type: biochemical, Rhodopseudomonas palustris HaA2
Summary of the method: as §1

F298V mutant of CYP199A4 [8] = assay: Spin state shift assay with F298V mutant; assay type: binding, Rhodopseudomonas palustris HaA2
F298V mutant of CYP199A4 [9] = assay: Product distribution of oxidation by F298V mutant; assay type: biochemical, Rhodopseudomonas palustris HaA2
Summary of the method: as §2

CYP199A4 [10] = biological target: T1, CYP199A4; conditions: WT CYP199A4; reported previously; cited from earlier work; remark: listed apart in the source
CYP199A4 [11] = biological target: T1, CYP199A4; assay: Hydrogen peroxide uncoupling, HRP/phenol/4-aminoantipyrine assay; assay type: biochemical, Rhodopseudomonas palustris HaA2; conditions: WT CYP199A4, HRP assay
Summary of the method: as §1

[12] = WT CYP199A4, min^−1 abbreviates nmol.nmol‐CYP^−1.min^−1
[13] = listed as 4‐n‐propylbenzoic acid

Question: Which “HS (%), change in the heme spin state from low‐spin to high‐spin upon addition of substrate” value (shortened to “HS (%), change in the heme spin state”) (CYP199A4 [1]) does the source give for `CC(C)Cc1ccc(C(=O)O)cc1` [4‐isobutylBA, 4‐isobutylbenzoic acid] here?
Answer: >95%

Question: What about the Kd (CYP199A4 [2]) of the same compound?
Answer: 590 ± 30 nM

Question: And the “PFR (product formation rate)” value (CYP199A4 [3])?
Answer: 146±21 nmol.nmol‐CYP^−1.min^−1

Question: What about the “Coupling (percentage of NADH utilized for the formation of products)” value (CYP199A4 [3]) of the same compound?
Answer: 41±5%

Question: What about the product formation rate (CYP199A4 [3]; [12]) of the same compound?
Answer: 146 min⁻¹

Question: Which “HS (%), change in the heme spin state” value (CYP199A4 [1]) does the source give for `CCCCc1ccc(C(=O)O)cc1` [4‐n‐butylBA, 4‐n‐butylbenzoic acid] here?
Answer: 90%

Question: And the Kd (CYP199A4 [2])?
Answer: 390 ± 40 nM

Question: And the “unidentified minor product, share of total products” value (CYP199A4 [4]; WT CYP199A4, HPLC)?
Answer: < 2%

Question: What about the “Cα–Cβ desaturation alkene product, share of total products” value (CYP199A4 [4]; WT CYP199A4, in vitro turnover) of the same compound?
Answer: 50%

Question: And the “Cβ hydroxylation product, share of total products” value (CYP199A4 [4]; WT CYP199A4, in vitro turnover)?
Answer: did not generate any detectable product

Question: And the “epoxide further oxidation product, share of total products” value (from here on “epoxide further oxidation product, share”) (CYP199A4 [4]; WT CYP199A4, in vitro turnover)?
Answer: 2%

Question: And the “PFR (product formation rate)” value (CYP199A4 [3])?
Answer: 67±3 nmol.nmol‐CYP^−1.min^−1

Question: What about the “Coupling (percentage of NADH utilized for the formation of products)” value (CYP199A4 [3]) of the same compound?
Answer: 40±1%

Question: What about the product formation rate (CYP199A4 [3]; [12]) of the same compound?
Answer: 67 min⁻¹

Question: What does the source list for `CC(C)(C)c1ccc(C(=O)O)cc1` [4‐t‐butylBA, 4‐t‐butylbenzoic acid]?
Answer: shift to the high‐spin form of ferric CYP199A4 (CYP199A4 [5]): ≥ 95%; HS (%), change in the heme spin state from low‐spin to high‐spin upon addition of substrate (CYP199A4 [5]): ≥95%; Coupling (percentage of NADH utilized for the formation of products) (CYP199A4 [6]): 100±13%; NADH (frequency of NADH oxidation) (CYP199A4 [6]): 227±4 nmol.nmol‐CYP^−1.min^−1; PFR (product formation rate) (CYP199A4 [6]): 227±32 nmol.nmol‐CYP^−1.min^−1

Question: Which “HS (%), change in the heme spin state” value (CYP199A4 [1]) does the source give for `CCCc1ccc(C(=O)O)cc1` [4‐n‐propylBA, 4‐n‐propylbenzoic acid] here?
Answer: ≥95%

Question: What about the “HS (%), change in the heme spin state” value (CYP199A4 [1]; [13]) of the same compound?
Answer: ≥ 95%

Question: What about the NADH oxidation rate (F298V mutant of CYP199A4 [7]) of the same compound?
Answer: 378 ± 5 min⁻¹

Question: And the coupling efficiency (F298V mutant of CYP199A4 [7])?
Answer: 71%

Question: And the “shift to the high‐spin form” value (F298V mutant of CYP199A4 [8])?
Answer: ≥ 95%

Question: And the Kd (CYP199A4 [2])?
Answer: 540 ± 20 nM

Question: And the “Cβ hydroxylation product 4‐(2‐hydroxypropyl)benzoic acid” value (F298V mutant of CYP199A4 [9])?
Answer: almost none

Question: What about the “metabolites arising from initial desaturation, share of total products” value (F298V mutant of CYP199A4 [9]) of the same compound?
Answer: 73%

Question: What about the “epoxide further oxidation product, share” value (CYP199A4 [4]; WT CYP199A4, in vitro turnover) of the same compound?
Answer: 12%

Question: And the “PFR (product formation rate)” value (CYP199A4 [3])?
Answer: 594±72 nmol.nmol‐CYP^−1.min^−1

Question: What about the “Coupling (percentage of NADH utilized for the formation of products)” value (CYP199A4 [3]) of the same compound?
Answer: 86±8%

Question: And the “Coupling (percentage of NADH utilized for the formation of products)” value (CYP199A4 [3]; [13])?
Answer: 86%

Question: What does the source list for `CC(C)c1ccc(C(=O)O)cc1` [4‐isopropylBA, 4‐isopropylbenzoic acid]?
Answer: Kd (CYP199A4 [10]): 290 ± 10 nM; shift to the high‐spin form of ferric CYP199A4 (CYP199A4 [5]): ≥ 95%; HS (%), change in the heme spin state from low‐spin to high‐spin upon addition of substrate (CYP199A4 [5]): ≥95%; Coupling (percentage of NADH utilized for the formation of products) (CYP199A4 [6]): 68±1%; NADH (frequency of NADH oxidation) (CYP199A4 [6]): 325±36 nmol.nmol‐CYP^−1.min^−1; PFR (product formation rate) (CYP199A4 [6]): 221±27 nmol.nmol‐CYP^−1.min^−1

Question: For `CCCCCCCc1ccc(C(=O)O)cc1` [4‐n‐heptylBA, 4‐n‐heptylbenzoic acid], which “HS (%), change in the heme spin state” value (CYP199A4 [1]) is on record?
Answer: ≥95%

Question: And the Kd (CYP199A4 [2])?
Answer: 160 ± 30 nM

Question: What about the “epoxide further oxidation product, share” value (CYP199A4 [4]; WT CYP199A4, in vitro turnover) of the same compound?
Answer: 3%

Question: And the “PFR (product formation rate)” value (CYP199A4 [3])?
Answer: 147±12 nmol.nmol‐CYP^−1.min^−1

Question: What about the “Coupling (percentage of NADH utilized for the formation of products)” value (CYP199A4 [3]) of the same compound?
Answer: 53±2%

Question: And the product formation rate (CYP199A4 [3]; [12])?
Answer: 147 min⁻¹

Question: And the “Coupling (percentage of NADH utilized for the formation of products)” value (CYP199A4 [3]; listed as 4‐n‐heptylbenzoic acid)?
Answer: 53%

Question: What does the source list for `O=C(O)c1ccc(C2CC2)cc1` [4‐cyclopropylBA, 4‐cyclopropylbenzoic acid]?
Answer: HS (%), change in the heme spin state from low‐spin to high‐spin upon addition of substrate (CYP199A4 [1]): ≥95%; HS (%), change in the heme spin state from low‐spin to high‐spin upon addition of substrate (CYP199A4 [1]; listed as 4‐cyclopropylbenzoic acid): ≥ 95%; Kd (CYP199A4 [2]): 280 ± 20 nM; Cα–Cβ desaturation alkene product, share of total products (CYP199A4 [4]; WT CYP199A4, in vitro turnover): No desaturation was observed; PFR (product formation rate) (CYP199A4 [3]): 170±22 nmol.nmol‐CYP^−1.min^−1; Coupling (percentage of NADH utilized for the formation of products) (CYP199A4 [3]): 45±5%; NADH oxidation rate (CYP199A4 [3]; [12]): 383 min⁻¹; product formation rate (CYP199A4 [3]; [12]): 170 min⁻¹; hydrogen peroxide uncoupling (CYP199A4 [11]): ≤ 2%

Question: For `CCc1ccc(C(=O)O)cc1` [4‐ethylBA, 4‐ethylbenzoic acid], which Kd (CYP199A4 [10]) is on record?
Answer: 340 ± 20 nM

Question: And the “shift to the high‐spin form of ferric CYP199A4” value (CYP199A4 [5])?
Answer: ≥ 95%

Question: What about the “HS (%), change in the heme spin state” value (CYP199A4 [5]) of the same compound?
Answer: ≥95%

Question: And the “Coupling (percentage of NADH utilized for the formation of products)” value (CYP199A4 [6])?
Answer: 64±4%

Question: What about the “NADH (frequency of NADH oxidation)” value (CYP199A4 [6]) of the same compound?
Answer: 812±7 nmol.nmol‐CYP^−1.min^−1

Question: And the “PFR (product formation rate)” value (CYP199A4 [6])?
Answer: 525±88 nmol.nmol‐CYP^−1.min^−1
